Common to all, as to format: functional, cell-based
Experiment [1] has as its system K562. As to the kind of experiment: Cytotoxicity against human K562 cells after 72 hrs by MTT assay. To be noted: K562, 72 h. The method, boiled down: (§1)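 Cells kept in RPMI 1640 with 10% FCS and penicillin/streptomycin at 37 °C, 5% CO2, grown to 80% confluency. Seeded at 30,000 cells/well (K562) or 8,000 cells/well (A2780 sens and cisplatin-resistant CisR). After 24 h, exposed to increasing concentrations for 72 h. MTT added, formazan dissolved in DMSO, absorbance read at 544/690 nm. Viability relative to untreated cells (100%), triplicates, IC50.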

Experiment [2] concerns A2780. As to the kind of experiment: Cytotoxicity against human cisplatin sensitive A2780 cells after 72 hrs by MTT assay. To be noted: A2780, 72 h. The essentials: as §1
(Tetrazolium dyes change colour on reduction, which living cells bring about.)

In experiment [3] the test system is A2780. As to the kind of experiment: Cytotoxicity against human cisplatin resistant A2780 cells after 72 hrs by MTT assay. To be noted: A2780, 72 h. The method, boiled down: as §1
The nature of experiment [4]: Cytotoxicity against mouse tsFT210 cells.

SMILES strings stand for the structures. Converted amounts (≈) assume the structure as drawn.

For `O=C1N[C@@H](Cc2c[nH]c3ccccc23)C(=O)N[C@H]1Cc1ccccc1`, the IC50 in experiment [1], in experiment [2] and in experiment [3] was over 100 µM each time.
For `O=C1N[C@@H](Cc2c[nH]c3ccccc23)C(=O)N[C@H]1Cc1c[nH]c2ccccc12`, the IC50 in experiment [1], in experiment [2] and in experiment [3] was over 100 µM each time.
Turning to `O=C1N[C@@H](Cc2c[nH]c3ccccc23)C(=O)N[C@H]1Cc1ccc(O)cc1`, the 50% inhibitory concentration (IC50) in experiment [1], in experiment [2] and in experiment [3] was over 100 µM throughout.
With `O=C1N[C@@H](Cc2c[nH]c3ccccc23)C(=O)N2CCC[C@H]12`, the IC50 in experiment [1], in experiment [2] and in experiment [3] was over 100 µM each time.
For `O=C1N[C@H](Cc2c[nH]c3ccccc23)C(=O)N2CCC[C@@H]12`, the IC50 in experiment [1], in experiment [2] and in experiment [3] was over 100 µM each time.
In the case of `O=C1N[C@H](Cc2c[nH]c3ccccc23)C(=O)N2CCC[C@H]12`, the IC50 in experiment [1], in experiment [2] and in experiment [3] was over 100 µM in each case.
For the molecule `C[C@@H]1NC(=O)[C@H](Cc2c[nH]c3ccccc23)NC1=O`, the IC50 in experiment [1], in experiment [2] and in experiment [3] was over 100 µM throughout.
Turning to `C[C@H]1NC(=O)[C@H](Cc2c[nH]c3ccccc23)NC1=O`, the IC50 in experiment [1], in experiment [2] and in experiment [3] was over 100 µM in each case.
Consider `C[C@H]1NC(=O)[C@@H](Cc2c[nH]c3ccccc23)NC1=O`, for which the IC50 in experiment [1], in experiment [2] and in experiment [3] was over 100 µM in each case.
As for `C[C@@H]1NC(=O)[C@@H](Cc2c[nH]c3ccccc23)NC1=O`, the half-maximal inhibitory concentration (IC50) in experiment [1], in experiment [2] and in experiment [3] was over 100 µM throughout.
Turning to `O=C1N[C@@H](Cc2c[nH]c3ccccc23)C(=O)N[C@H]1Cc1c[nH]cn1`, the IC50 in experiment [1], in experiment [2] and in experiment [3] was over 100 µM in each case.
For the molecule `CC(C)=CCc1[nH]c2ccccc2c1C[C@@H]1NC(=O)CNC1=O`, the IC50 – broadly, the concentration that gives 50% inhibition – in experiment [1] was determined as 16.7 µM; in experiment [2] it was 82.4 µM; in experiment [3] it was 85.2 µM.
Turning to `CC(C)=CCc1[nH]c2ccccc2c1C[C@@H]1NC(=O)[C@H](CC(C)C)NC1=O`, the values for the concentration for half-maximal inhibition (IC50) in experiment [1], in experiment [2] and in experiment [3] were 30.1 µM, 92.6 µM and 75 µM, respectively.
In the case of `CC(C)=CCc1[nH]c2ccccc2c1C[C@@H]1NC(=O)[C@H](Cc2c[nH]c3ccccc23)NC1=O`, the IC50 in experiment [1] worked out at 29.8 µM; in experiment [2], 89.7 µM; in experiment [3], 80.8 µM.
For `CC(C)=CCc1[nH]c2ccccc2c1C[C@@H]1NC(=O)[C@H](Cc2ccc(O)cc2)NC1=O`, the half-inhibitory concentration (IC50) stood at 31.6 µM in experiment [1], 89.8 µM in experiment [2] and 83.3 µM in experiment [3].
Turning to `CC(C)=CCc1[nH]c2ccccc2c1C[C@@H]1NC(=O)[C@H](Cc2ccccc2)NC1=O`, the IC50 in experiment [1] was found to be 70.4 µM; in experiment [2] it was 87 µM; in experiment [3], 81.6 µM.
Consider `CC(C)=CCc1[nH]c2ccccc2c1C[C@@H]1NC(=O)[C@H](C)NC1=O`, for which the IC50 in experiment [1] stood at 35.2 µM; in experiment [2], 89.8 µM; in experiment [3], 82.2 µM.
On the same counts, the results for `CC(C)=CCc1[nH]c2ccccc2c1C[C@@H]1NC(=O)[C@@H](C)NC1=O` are 34.5 µM, 77.2 µM and 77 µM.
On to `CC(C)=CCc1[nH]c2ccccc2c1C[C@H]1NC(=O)[C@@H](C)NC1=O`, for which the IC50 in experiment [1] is 34.7 µM; in experiment [2] it was 85 µM; in experiment [3], 81.1 µM.
Take `CC(C)=CCc1[nH]c2ccccc2c1C[C@H]1NC(=O)[C@H](C)NC1=O`: the IC50 in experiment [1] worked out at 35.3 µM; in experiment [2], 86.2 µM; in experiment [3], 84.3 µM.
On the same counts, the results for `CC(C)=CCc1[nH]c2ccccc2c1C[C@@H]1NC(=O)[C@H](Cc2c[nH]cn2)NC1=O` are 32.2 µM, 91.8 µM and 91.7 µM.
On the same counts, the results for `O=C1CNC(=O)[C@H](Cc2c[nH]c3ccccc23)N1` are over 100 µM, over 100 µM and over 100 µM.
Consider `CC(C)=CCc1[nH]c2ccccc2c1C[C@H]1NC(=O)[C@H]2CCCN2C1=O`, for which the results for the IC50 in experiment [1], in experiment [2] and in experiment [3] were 30.9 µM, 93.1 µM and 85.6 µM, respectively.
On to `CC(C)=CCc1[nH]c2ccccc2c1C[C@H]1NC(=O)[C@@H]2CCCN2C1=O`, for which the IC50 came to 40.4 µM in experiment [1], 100 µM in experiment [2] and 87.8 µM in experiment [3].
As for `CC(C)C[C@@H]1NC(=O)[C@H](Cc2c[nH]c3ccccc23)NC1=O`, the IC50 in experiment [1], in experiment [2] and in experiment [3] was over 100 µM each time.
Consider `CC(C)=CCc1[nH]c2ccccc2c1C[C@@H]1NC(=O)[C@H]2CCCN2C1=O`, for which the IC50 in experiment [1] worked out at 34.7 µM; in experiment [2] it was 106 µM; in experiment [3], 92 µM.
Consider `O=C1N[C@@H](Cc2c[nH]c3ccccc23)C(=O)N2CCC[C@@H]12` [BREVIANAMIDE F], for which the 50% inhibitory concentration (IC50) in experiment [1], in experiment [2] and in experiment [3] was over 100 µM each time.
For `CC(C)=CCc1[nH]c2ccccc2c1C[C@@H]1NC(=O)[C@@H]2CCCN2C1=O` [TRYPROSTATIN B], the IC50 in experiment [1] was found to be 21.1 µM; in experiment [2], 82.8 µM; in experiment [3], 85.9 µM; in experiment [4] (tsFT210), 18.8 µM. Besides, the MIC in experiment [4] amounted to 4.4 µM (≈ 1.55 µg/mL).

The values above are taken from ChEMBL document CHEMBL2029224, “Prenylation at the indole ring leads to a significant increase of cytotoxicity of tryptophan-containing cyclic dipeptides” (Bioorg Med Chem Lett, 2012).
